Compound activity deposited in PubChem BioAssay by several laboratories.
Only some compounds are listed: those with a hit (about 3.4% of all), similar ones and a draw of the others.
Cl transport mod = KCC2 (human) Cl- transport modulation. Q9H2X9. KCC2 cells, thallium flux FluoZin-2 fluorescence. B-score of Tl+ flux slope (higher = more flux/activation; lower = inhibition) at 10 µM. 190,000 compounds, 2.2% hits;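 active means thallium flux slope and its plate-corrected score both differing from the plate sample mean at a set confidence after two filtering rounds, in either direction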;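 further: slope of fluorescence scaled to starting intensity during 10 to 20 s after thallium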
p97 ATPase inh = blocks human p97 ATPase activity; inhibition, % at 8 µM; P55072; 220,000 compounds, 0.42% hits; AID 1481; recombinant p97 ATPase, Kinase-Glo ATP luminescence, 3 h; in the data active means inhibition above about 15%
ROMK mod = human ROMK K+ channel modulation, primary screen. AID 1918. Tet-inducible ROMK, thallium flux fluorescence; actives lie on both sides. B-score at 10 µM. P48048. 130,000 compounds, 2% hits;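 active means signal ratio slope over the read window, or its plate-corrected B-score, at least 3 SD from the plate mean, either direction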;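 further: B-score of the F/F0 ratio slope over 7 to 12 s after thallium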
Redox H2O2 prof = compounds producing H2O2 with reducing agent – biochemical, NIH compound library profiling, artefact control for MLSCN library redox annotation, primary screen | activation, % at 10 µM | DTT-dependent redox cycling H2O2, phenol red/HRP absorbance; 100% = 100 µM peroxide control, 0% = buffer | 200,000 compounds, 0.03% hits;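 active means activation of at least 50% relative to the plate's high and low controls in the primary single-dose screen; inactive means activation below 50%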;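 further: compound incubated with DTT at 0.8 mM final as the reducing agent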
MDM2 E3 inh = blocks human Mdm2 ubiquitin ligase activity. cell-based MDM2 ubiquitination luciferase reporter, 2 h; 0 = plate control, 100 = twice control, blank-subtracted. signal enhancement, % at 5 µM. 210,000 compounds, 0.11% hits;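 active means signal enhancement of 30% or more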;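 further: luminescence tracks abundance of the self-degrading MDM2-luciferase fusion protein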
Target sequence (Q00987 whole entry, looked up, the tested form may be a part): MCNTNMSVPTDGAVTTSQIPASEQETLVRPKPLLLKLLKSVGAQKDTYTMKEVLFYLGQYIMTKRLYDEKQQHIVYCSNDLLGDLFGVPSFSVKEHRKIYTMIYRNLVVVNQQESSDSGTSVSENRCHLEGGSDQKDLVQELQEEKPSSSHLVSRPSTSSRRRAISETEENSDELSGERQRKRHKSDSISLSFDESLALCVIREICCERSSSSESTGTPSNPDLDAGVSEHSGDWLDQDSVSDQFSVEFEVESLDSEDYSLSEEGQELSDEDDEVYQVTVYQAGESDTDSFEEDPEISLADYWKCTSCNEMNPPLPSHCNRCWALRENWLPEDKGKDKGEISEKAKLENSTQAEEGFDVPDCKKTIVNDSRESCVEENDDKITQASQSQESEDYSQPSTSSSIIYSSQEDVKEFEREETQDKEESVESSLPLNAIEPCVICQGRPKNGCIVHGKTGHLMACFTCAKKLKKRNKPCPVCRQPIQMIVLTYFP
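Test system: mammalian cells stably expressing self-ubiquitinating, self-degrading MDM2 E3–luciferase fusion; Amount: 2000 cells in each well; Medium: DMEM; Schedule: 4 h settle plus 2 h compound, 37 °C; Technique: SteadyLite luciferase luminescence after 15 min room-temperature reagent incubation; Benchmarks: plate control and blank wells.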
PKD1 inh = PKD1 (human) kinase inhibition. 200,000 compounds, 0.056% hits. PKD1 kinase fluorescence polarization assay. Q15139. inhibition, % (concentration not given with the values); in the data active means inhibition above about 50%
KCC2 secondary = confirmation of human KCC2 transport modulators. shares compounds with Cl transport mod. HEK293-KCC2, thallium flux, FluoZin2 fluorescence; stronger effect = higher value. normalised thallium flux (F/F0 slope) at 10 µM. 3,700 compounds, 15% hits;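 active means thallium flux slope above the same plate's solvent-only control mean plus 3 SD; inconclusive means the two replicate wells disagree; inactive means no significant difference from solvent-only control wells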
KCC2 bumet counter = bumetanide-insensitive thallium flux in KCC2 cells with ouabain, counter-screen; shares compounds with Cl transport mod; HEK293-KCC2 + bumetanide/ouabain, thallium flux FluoZin2; stronger effect = higher value; normalized thallium flux at 10 µM; 3,700 compounds, 49% hits;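 active means thallium entry rate above the same plate's blocked-transporter control wells by more than 3 SD; inconclusive means the two repeat wells disagree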;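 further: raw slope of fluorescence over initial fluorescence between 10 and 20 s after thallium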
KCC2 sec2 = KCC2 (human) modulation, second secondary assay; HEK293-KCC2, thallium flux FluoZin2 fluorescence; actives lie on both sides; F/F0 rise rate, 10–20 s post-thallium; shares compounds with Cl transport mod; normalized thallium flux at 10 µM; 3,700 compounds, 23% hits;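 active means thallium flux slope more than 3 SD above or below the plate's solvent-only control mean, mostly below; inconclusive means the two repeat wells disagreed; inactive means no significant shift from solvent-only controls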
HEK counter1 = parental HEK flux effect, counter-screen; shares compounds with Cl transport mod; thallium flux rate (normalised fluorescence) at 10 µM; 3,700 compounds, 46% hits; HEK293 parental cells, thallium flux FluoZin2, ouabain; baseline-ratio fluorescence slope, 10–20 s after thallium;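 active means thallium flux rate significantly above the same plate's solvent-only control wells, beyond their mean plus 3 SD; inconclusive means the two replicate wells gave conflicting results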
KCC2 ouabain = modulates human KCC2 on retest with ouabain | shares compounds with Cl transport mod | HEK293-KCC2, thallium flux FluoZin2 fluorescence; bidirectional: low = inhibitor, high = activator | raw Tl+ flux slope (below DMSO = inhibition, above = activation) at 10 µM | 3,700 compounds, 48% hits | AID 1717;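 active means thallium flux slope beyond 3 SD from same-plate DMSO control mean in most replicates, usually higher, sometimes lower; inconclusive means repeat tests gave conflicting results; inactive means no significant difference from controls in most replicates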;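 further: slope of initial-normalized fluorescence between seconds 10 and 20 after thallium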
HEK counter2 = acts in parental HEK cells, second KCC2 counter-screen; shares compounds with Cl transport mod; HEK293 parental, thallium flux FluoZin-2 fluorescence slope; thallium flux slope at 10 µM; 3,700 compounds, 33% hits; AID 1718;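 active means thallium flux slope above the same plate's solvent-control mean plus 3 SD in both duplicate wells; inconclusive means duplicate wells that disagreed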;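 further: run without ouabain in cells lacking the KCC2 cotransporter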
A number is an active result; 0 = inactive; ? = inconclusive; - = no result shown.

SMILES	Cl transport mod	p97 ATPase inh	ROMK mod	Redox H2O2 prof	MDM2 E3 inh	PKD1 inh	KCC2 secondary	KCC2 bumet counter	KCC2 sec2	HEK counter1	KCC2 ouabain	HEK counter2
Cc1nc(C)n(CC(=O)c2ccc(Cl)cc2Cl)n1	0	0	0	-	0	-	-	-	-	-	-	-
COc1ccc(-c2nnc(NC(=O)c3ccccc3C)o2)cc1	4.5	-	-	-	0	-	0.015	0.024	0	0.013	0	?
FCCCOc1ccc(/C=N/OCc2ccc(Cl)cc2Cl)cc1	-	0	-	0	0	0	-	-	-	-	-	-
COc1ccccc1NC(=O)C1CCCN(c2nc(C)cc(C)n2)C1 (stereo not given)	0	0	0	0	0	0	-	-	-	-	-	-
Cc1cccc(C)c1Nc1nnc(SCC(=O)c2ccc3c(c2)NC(=O)CO3)s1	-3.8	0	0	0	0	0	0	0	0	0	0.019	0
CCN(CC1COc2ccccc2O1)C(=S)NCCCN(C)C (stereo not given)	0	0	0	0	0	0	-	-	-	-	-	-
O=C(NC1CC1)C1CCCN1C(=O)NC1CCCCC1 (stereo not given)	0	0	0	0	0	0	-	-	-	-	-	-
CC(C)c1csc2nc3n(c(=O)c12)CCCCC3	0	0	0	0	0	0	-	-	-	-	-	-
CC(C)=C1SC(N2CCN(c3ccc(C)cc3)CC2)=NC1=O	0	0	-	0	0	0	-	-	-	-	-	-
Cc1ccc(C(=O)O)cc1NC(=O)CSc1ncnc2sc3c(c12)CCC3	10	0	-	-	0	-	0	0.016	0	0.017	0.025	0.018
CC1=CC(C)(C)N(S(=O)(=O)c2ccc(F)cc2)c2ccc(C)cc21	0	0	0	0	0	0	-	-	-	-	-	-
O=C(NCCCc1ccccc1)c1cc([N+](=O)[O-])ccc1Cl	-7.5	0	0	0	0	0	?	0	0.02	?	0.012	0
Cc1ccc2nc(CSc3nc(C)cc(C)c3C#N)[nH]c2c1	5.94	0	0	0	0	0	0	0	0.0246	0.00612	0	0
O=C(CCC(=O)N1CCN(c2ccccn2)CC1)Nc1nnc(C2CCCCC2)s1	0	0	-	0	0	0	-	-	-	-	-	-
Fc1ccc(-c2n[nH]c(=S)c3ccccc23)cc1	14	0	-	0	0	0	0	0.021	0	0.016	?	0.013
Cc1c(Cl)c([N+](=O)[O-])nn1CCCC(=O)N1CCN(c2ccccc2)CC1	-2.74	0	0	0	0	0	0	?	0	0	0	?
Cc1cc2nc(-c3ccc(SCc4ccc(C(=O)O)cc4)nc3)[nH]c2cc1C	-4	0	-	0	0	0	0	0	0	?	0.014	0
CCOC(=O)c1sc(NNC(=O)c2ccc(F)cc2)nc1C	11	0	0	-	0	-	0.015	0.024	0	?	0.03	?
Cc1ccc(C2CC2c2n[nH]c(=S)n2-c2cccc(Cl)c2)cc1 (stereo not given)	5.6	0	-	0	0	0	0	0.027	0	0.011	?	0
CCOC(=O)C(=CNc1ccc(Oc2cncc(Cl)c2)nc1)C(=O)OCC	0	0	0	-	0	-	-	-	-	-	-	-
O=C(NC(=S)NNC(=O)c1cc2ccccc2cc1O)c1ccco1	48	0	0	0	-	0	0.021	0.073	0	0.05	0.058	0.014
O=C1NC[C@@H](Cc2cccc3ccccc23)N(CCc2cc(C(F)(F)F)cc(C(F)(F)F)c2)C1=O	-3.95	-	-	-	0	-	0	0	0.0248	0	0	0
CCN(CC)c1ccc2cc(-c3nc4ccccc4n3C)c(=O)oc2c1	-	0	0	0	0	0	0.0044	0.00034	0.022	0.0037	0.0081	?
Cc1ccc2nc(N/C(=N/S(=O)(=O)c3cccs3)c3ccccc3Cl)sc2c1	6.4	0	0	0	0	0	0	0.023	0	0.022	?	0.017
CC(=O)Nc1nnc(SCC(=O)Nc2ccc(N3CCOCC3)c(Cl)c2)s1	0	0	-	-	-	-	-	-	-	-	-	-
SMILES	Cl transport mod	p97 ATPase inh	ROMK mod	Redox H2O2 prof	MDM2 E3 inh	PKD1 inh	KCC2 secondary	KCC2 bumet counter	KCC2 sec2	HEK counter1	KCC2 ouabain	HEK counter2
C/C(=N\NC(=O)CSc1nc(C)cc(C)n1)c1ccc2c(c1)OCCO2	0	0	0	0	0	0	-	-	-	-	-	-
CN(c1ccc(F)cc1)S(=O)(=O)c1ccc2[nH]cc(C(=O)O)c(=O)c2c1	0	0	-	0	0	0	-	-	-	-	-	-
CCCCn1c(SCC(=O)N2CCCCC2)nc2cc(S(N)(=O)=O)ccc21	0	0	-	0	0	0	-	-	-	-	-	-
CCC(=O)N(CCC(Cc1ccccc1)c1ccco1)Cc1ccco1 (stereo not given)	-3.9	0	0	0	0	0	0	0.0026	0	0.0046	0.013	0.0069
O=C(NCCN1CCC(Cc2ccccc2)CC1)C1CCCN(S(=O)(=O)c2cnc[nH]2)C1 (stereo not given)	-4	0	-	0	0	0	0	0	0	0	0	0
COc1ccc(NC(=O)CCC2CCCCC2)cc1S(=O)(=O)N1CCCCC1	-3.9	0	-	0	0	0	0	0	0	0	0	0
O=C(N/N=C\c1cn(-c2ccccc2)nc1-c1ccccc1)c1ccc(Br)o1	3.9	0	-	0	0	0	0	0.012	0	0.013	0	?
CCc1ccc(Nc2nnc(SCC(=O)NC(=O)c3cccn3C)s2)cc1	-4.87	0	0	0	0	0	0	0	0.025	?	0.0124	0
O=C1NC(=S)S/C1=C/c1ccc(Oc2cnccn2)cc1	-	0	0	0	0	0	0.012	0.038	0	0.012	0.037	?
Cc1ccc(C(=O)N/N=C\c2cccn2C)cn1	0	0	-	0	0	0	-	-	-	-	-	-
